In brackets after ≈: the same amount, converted by molar mass.
Legend:
HepG2 = test: Cytotoxicity against human HepG2 cells; format: cell-based
In short: (§1)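 IC50 in µg/mL, taken as the mean of duplicate determinations.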

[1] = Effect on calcein accumulation in multidrug resistant human 2780 AD cells at 2.5 ug/mL relative to control; format: functional
In short: (§2)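 Calcein (formed from calcein AM by cellular esterase) accumulated in multidrug-resistant ovarian cancer 2780 AD cells. Read in the presence of 0.25, 2.5 or 25 µg/mL test compound and expressed as % of control. Means of triplicate determinations.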

[2] = Cytotoxicity against human WI38 cells; format: cell-based; details: WI-38; in short: as §1
WI-38 VA13 = test: Cytotoxicity against human VA13 cells; format: cell-based; in short: as §1
[3] = Effect on calcein accumulation in multidrug resistant human 2780 AD cells at 25 ug/mL relative to control; format: functional; in short: as §2
[4] = Effect on calcein accumulation in multidrug resistant human 2780 AD cells at 0.25 ug/mL relative to control; format: functional; in short: as §2
A549 [5] = test: Cytotoxicity against human A549 cells by MTT assay; format: cell-based
In short: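 A549 cells exposed to serial dilutions for 24 h. Viability (%) read by MTT and used to derive IC50. Triplicate cultures.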

A549 [6] = test: Inhibition of ICAM1 induction in human A549 cells; format: functional, cell-based
In short: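 A549 cells pretreated 1 h with a range of test concentrations, then stimulated with IL-1α for 6 h. Surface ICAM-1 detected with primary and secondary antibodies plus enzyme substrate, absorbance at 415 nm. Triplicate cultures, IC50 derived.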

[7] = Effect on calcein accumulation in multidrug resistant human 2780 AD cells at 25 ug/mL relative to verapamil; format: functional
[8] = Effect on calcein accumulation in multidrug resistant human 2780 AD cells at 0.25 ug/mL relative to verapamil; format: functional
[9] = Effect on calcein accumulation in multidrug resistant human 2780 AD cells at 2.5 ug/mL relative to verapamil; format: functional

SMILES | IC50 (HepG2) [µg/mL] | Activity [1] [%] | IC50 [2] [µg/mL] | IC50 (WI-38 VA13) [µg/mL] | Activity [3] [%] | Activity [4] [%] | IC50 (A549 [5]) [µM] | IC50 (A549 [6]) [µM] | Activity [7] [%] | Activity [8] [%] | IC50 (A549 [5]; read-out: IC50) [µM] | Activity [9] [%] | IC50 (A549 [6]; read-out: IC50) [µM]
C[C@]12C(=O)C[C@H]3[C@@H](C=CC4=CC(=O)CC[C@@]43C)[C@@H]1CC[C@@H]2C(=O)CO | 94.9 (≈ 277 µM) | 105 | 48.1 (≈ 140 µM) | 87.7 (≈ 256 µM) | 140 | 110 |  |  |  |  |  |  | 
CC(=O)[C@]12O[C@H]1C[C@H]1[C@@H]3C=CC4=CC(=O)CC[C@]4(C)[C@H]3C[C@@H](O)[C@@]12C | 62.1 (≈ 181 µM) | 108 | 51.1 (≈ 149 µM) | 73.1 (≈ 213 µM) | 99 | 103 | > 100 | > 100 |  |  |  |  | 
C[C@@H](O)[C@H]1CC[C@H]2[C@@H]3C=CC4=CC(=O)CC[C@]4(C)[C@H]3CC(=O)[C@]12C | 49.2 (≈ 150 µM) | 127 | 66.4 (≈ 202 µM) | 57.4 (≈ 175 µM) | 138 | 116 |  |  | 93 | 120 | > 300 | 117 | > 300
CC(=O)C1=CC[C@H]2[C@@H]3C=CC4=CC(=O)CC[C@]4(C)[C@H]3C[C@@H](O)[C@]12C [NERIDIENONE A] | 2.5 (≈ 7.66 µM) | 92 | 4.9 (≈ 15 µM) | 0.68 (≈ 2.08 µM) | 107 | 109 |  |  |  |  | 53.1 |  | 7
C[C@]12C(=O)C[C@H]3[C@@H](C=CC4=CC(=O)CC[C@@]43C)[C@@H]1CC[C@@H]2[C@H](O)CO [NERIDIENONE B] | > 100 | 154 | 73.5 (≈ 213 µM) | > 100 | 148 | 110 |  |  | 100 | 113 |  | 141 | 
COc1ccc(CCN(C)CCCC(C#N)(c2ccc(OC)c(OC)c2)C(C)C)cc1OC (stereo not given) [VERAPAMIL] |  | 109 |  |  | 148 | 97 |  |  |  |  |  |  | 

Source: ChEMBL document CHEMBL1138406, “Bioactive pregnanes from Nerium oleander” (J Nat Prod, 2007)
